Data published in ChEMBL document CHEMBL5634186, “Structure-Activity Relationship Study of Biselyngbyolide B Reveals Mitochondrial Fission-Induced Cytotoxicity in Cancer” (ACS Med Chem Lett, 2024).
Activity calls are given as the source filed them. The rule behind the calls is not given here.

What was measured:
[1] = Cytotoxicity against HEK293 cells assessed as reduction in cell viability incubated for 16 hrs by MTT assay; assay type: toxicity, cell-based; details: human
[2] = test system: HCT-116; assay: Anticancer activity against human HCT-116 cells assessed as inhibition of cell viability incubated for 16 hrs by MTT assay; assay type: functional, cell-based; details: HCT-116, 16 h
[3] = test system: HCT-116; assay: Induction of mitochondrial membrane potential loss in human HCT-116 cells at 0.5 to 1 uM incubated for 16 hrs by mitotracker red staining based confocal microscope analysis; assay type: functional, cell-based; details: dose 0.5-1 µM
In short: (§1)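 HCT116 cells treated 16 h with compound (0.5 or 1 μM where dosed); stained 30 min with MitoTracker Deep Red FM (membrane potential) or CellROX Red FM (ROS); confocal imaging; mean fluorescence intensity quantified from five fields.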

[4] = test system: HCT-116; assay: Induction of ROS generation in human HCT-116 cells at 0.5 to 1 uM incubated for 16 hrs by CellROX Red staining based confocal microscope analysis; assay type: functional, cell-based; details: dose 0.5-1 µM; in short: as §1
[5] = test system: HCT-116; assay: Induction of mitochondrial fission in human HCT-116 cells assessed as increase in DRP1 phosphorylation at S616 at 0.5 to 1 uM incubated for 8 to 24 hrs by immunoblotting analysis; assay type: functional, cell-based; details: dose 0.5-1 µM, time 8-24 hrs
In short: (§2)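 Immunoblot in HCT116 cells: p-DRP1 S616, p-DRP1 S637, DRP1, Mitofusin1, Mitofusin2 and MFF over time (0, 8, 16, 24 h); p-DRP1 S616, S637, DRP1, Mitofusin1 and OPA at 0.5 and 1 μM. β-Actin loading control.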

[6] = test system: HCT-116; assay: Induction of mitochondrial fission in human HCT-116 cells assessed as decrease in DRP1 phosphorylation at S637 at 0.5 to 1 uM incubated for 8 to 24 hrs by immunoblotting analysis; assay type: functional, cell-based; details: dose 0.5-1 µM, time 8-24 hrs; in short: as §2
[7] = test system: HCT-116; assay: Induction of ROS production in human HCT-116 cells assessed as deterioration of mitochondrial length and area at 1 uM incubated for 16 hrs in presence of CellLight Mitochondria-GFP by confocal microscopy analysis; assay type: functional, cell-based
In short: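 HCT116 cells transfected with CellLight Mitochondria-GFP, treated 1 μM for 16 h; confocal images quantified for mitochondrial length and area.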

CCCCC[C@H]1C/C=C/C=C/C[C@H](C)/C=C(\C)[C@@H](OC)C/C=C/[C@@H](O)CC(=O)O1
IC50 at 16 h [1]: 14.3 µM | IC50 [2]: 8.1 µM

C/C=C/C/C(C)=C\[C@H]1C/C=C/C=C/C[C@H](C)/C=C(\C)[C@@H](OC)C/C=C/CCC(=O)O1
IC50 at 16 h [1]: 15.2 µM | IC50 [2]: 15.6 µM

CCCCC[C@@H]1C/C=C/C=C/C[C@H](C)/C=C(\C)[C@@H](OC)C/C=C/[C@@H](O)CC(=O)O1
IC50 at 16 h [1]: 20.2 µM | IC50 [2]: 23 µM | Activity [3]: inactive | Activity [4]: inactive | Activity [5]: Active | Activity [6]: inactive | Activity [7]: Active
